Source: ChEMBL document CHEMBL1133563, “Development of new hydroxamate matrix metalloproteinase inhibitors derived from functionalized 4-aminoprolines” (J Med Chem, 2000)
pIC50: −log10 of the molar value.

Tests used:
Stromelysin-1 = Stromelysin-1 (Homo sapiens, UniProt P08254); assay: In vitro inhibitory activity against matrix metalloprotease -3 (stromelysin)
Matrilysin = molecular target: T1, Matrilysin (Homo sapiens, UniProt P09237); assay: In vitro inhibitory activity against matrix metalloprotease-7 (matrilysin, MMP-7)
T1 sequence (P09237 whole entry): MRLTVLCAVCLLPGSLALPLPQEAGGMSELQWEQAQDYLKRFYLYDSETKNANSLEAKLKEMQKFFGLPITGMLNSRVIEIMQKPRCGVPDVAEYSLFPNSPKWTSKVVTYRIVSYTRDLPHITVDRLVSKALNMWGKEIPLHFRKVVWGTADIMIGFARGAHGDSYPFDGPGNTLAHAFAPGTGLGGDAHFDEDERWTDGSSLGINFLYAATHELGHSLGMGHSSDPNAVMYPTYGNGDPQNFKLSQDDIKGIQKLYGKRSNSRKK
Summary of the method: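 Human recombinant truncated enzymes, final MMP-1 8 nM, MMP-3 16 nM, MMP-7 2 nM. Quenched-fluorescence assay with Mca-Pro-Leu-Gly-Leu-Dpa-Ala-Arg-NH₂ (4 µM) in 50 mM Tris pH 7.5, 0.2 M NaCl, 5 mM CaCl₂, 0.02% Brij-35 at 25 °C. Fluorescence (ex 328/em 393 nm) read kinetically for 30 min.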

Interstitial collagenase = molecular target: T2, Interstitial collagenase (Homo sapiens, UniProt P03956); assay: In vitro inhibitory activity against matrix metalloprotease -1 (collagenase-1)
T2 sequence (P03956 whole entry): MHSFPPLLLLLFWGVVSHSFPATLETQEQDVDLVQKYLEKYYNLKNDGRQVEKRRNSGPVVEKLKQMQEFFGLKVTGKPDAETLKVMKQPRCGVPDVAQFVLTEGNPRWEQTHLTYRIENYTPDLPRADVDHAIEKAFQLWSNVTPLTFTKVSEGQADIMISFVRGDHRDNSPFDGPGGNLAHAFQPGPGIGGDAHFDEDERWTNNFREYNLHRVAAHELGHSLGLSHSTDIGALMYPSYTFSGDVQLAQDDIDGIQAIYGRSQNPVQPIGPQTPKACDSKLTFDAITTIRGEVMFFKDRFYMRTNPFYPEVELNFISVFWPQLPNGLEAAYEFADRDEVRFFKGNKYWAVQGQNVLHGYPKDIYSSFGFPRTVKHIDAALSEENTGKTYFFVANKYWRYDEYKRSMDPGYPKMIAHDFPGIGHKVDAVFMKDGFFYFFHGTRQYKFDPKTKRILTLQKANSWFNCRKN

Collagenase 3 = Collagenase 3 (Homo sapiens, UniProt P45452); assay: In vitro inhibitory activity against human recombinant matrix metalloprotease-13 (collagenase-3)
[1] = molecular target: 72 kDa type IV collagenase (Homo sapiens, UniProt P08253); assay: In vitro inhibitory activity against matrix metalloprotease -2 (gelatinase-A)
Chain of 72 kDa type IV collagenase (P08253 whole entry): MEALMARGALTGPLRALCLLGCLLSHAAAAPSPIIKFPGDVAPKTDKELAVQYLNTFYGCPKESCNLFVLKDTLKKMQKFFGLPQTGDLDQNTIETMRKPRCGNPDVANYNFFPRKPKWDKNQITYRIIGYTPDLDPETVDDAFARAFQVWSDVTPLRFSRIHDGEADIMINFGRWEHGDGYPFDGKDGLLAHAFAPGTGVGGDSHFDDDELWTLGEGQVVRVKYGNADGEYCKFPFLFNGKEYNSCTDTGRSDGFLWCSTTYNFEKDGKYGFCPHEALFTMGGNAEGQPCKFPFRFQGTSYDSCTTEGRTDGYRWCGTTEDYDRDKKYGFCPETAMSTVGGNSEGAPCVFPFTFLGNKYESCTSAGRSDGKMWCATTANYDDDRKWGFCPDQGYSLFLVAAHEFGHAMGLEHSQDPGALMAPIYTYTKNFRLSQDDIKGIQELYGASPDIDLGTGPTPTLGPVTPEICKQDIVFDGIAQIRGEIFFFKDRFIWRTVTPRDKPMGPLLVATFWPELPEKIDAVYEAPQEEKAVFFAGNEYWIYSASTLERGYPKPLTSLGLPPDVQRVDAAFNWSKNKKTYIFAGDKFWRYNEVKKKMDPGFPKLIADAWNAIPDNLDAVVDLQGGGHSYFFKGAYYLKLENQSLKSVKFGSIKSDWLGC

Chain of Stromelysin-1 (P08254 whole entry): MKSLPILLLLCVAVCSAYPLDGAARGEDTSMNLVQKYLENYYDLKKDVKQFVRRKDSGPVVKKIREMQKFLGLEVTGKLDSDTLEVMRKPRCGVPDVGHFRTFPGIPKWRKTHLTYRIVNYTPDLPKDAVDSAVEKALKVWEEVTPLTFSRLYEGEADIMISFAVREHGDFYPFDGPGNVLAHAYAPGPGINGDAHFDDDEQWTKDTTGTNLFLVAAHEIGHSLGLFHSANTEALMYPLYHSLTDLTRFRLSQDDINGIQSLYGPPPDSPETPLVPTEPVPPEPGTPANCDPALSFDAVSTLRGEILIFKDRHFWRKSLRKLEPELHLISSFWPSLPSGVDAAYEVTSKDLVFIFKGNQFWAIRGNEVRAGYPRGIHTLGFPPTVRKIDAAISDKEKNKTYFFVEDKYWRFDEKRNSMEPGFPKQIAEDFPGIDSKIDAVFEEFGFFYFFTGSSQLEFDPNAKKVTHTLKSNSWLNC

Structure (SMILES)	pIC50 (Stromelysin-1)	pIC50 (Matrilysin)	pIC50 (Interstitial collagenase)	pIC50 (Collagenase 3)	pIC50 [1]
COc1ccc(S(=O)(=O)N2C[C@@H](N(C)S(C)(=O)=O)C[C@@H]2C(=O)NO)cc1	8.22	6.28	7.72	9.30	–
COc1ccc(S(=O)(=O)N2C[C@@H](N(Cc3cccnc3)C(=O)C(C)C)C[C@@H]2C(=O)NO)cc1	8.00	–	6.57	7.77	8.66
CCCCOc1ccc(S(=O)(=O)N2C[C@@H](NC(=O)[C@@H](O)C(C)C)C[C@@H]2C(=O)NO)cc1	8.10	5.77	6.57	9.10	–
CN1CC(=O)N([C@H]2C[C@H](C(=O)NO)N(S(=O)(=O)c3ccc(Oc4ccncc4)cc3)C2)C1=O	7.96	5.13	6.22	9.15	–
O=C(NO)[C@H]1C[C@H](N2CCCCC2)CN1S(=O)(=O)c1ccc(Oc2ccccc2)cc1	8.10	6.21	7.77	> 9.40	–
CN1CC(=O)N([C@H]2C[C@H](C(=O)NO)N(S(=O)(=O)c3ccc(Oc4ccccc4)cc3)C2)C1=O	8.22	6.51	7.68	> 9.40	–
CCOc1ccc(S(=O)(=O)N2C[C@@H](N3C(=O)CN(C)C3=O)C[C@@H]2C(=O)NO)cc1	7.48	5.12	6.24	8.40	–
COc1ccc(S(=O)(=O)N2C[C@@H](NC(=O)[C@H](Cc3ccccc3)OCc3ccccc3)C[C@@H]2C(=O)NO)cc1	8.00	–	6.62	8.70	9.70
COc1ccc(S(=O)(=O)N2C[C@@H](N3CCCS3(=O)=O)C[C@@H]2C(=O)NO)cc1	7.89	5.85	7.38	9.40	–
CCCOc1ccc(S(=O)(=O)N2C[C@@H](N3C(=O)CN(C)C3=O)C[C@@H]2C(=O)NO)cc1	8.05	5.59	6.59	9.52	–
CCCCCc1ccc(S(=O)(=O)N2C[C@@H](N3CCCCC3)C[C@@H]2C(=O)NO)cc1	7.92	5.01	5.70	9.05	–
COc1ccc(S(=O)(=O)N2C[C@@H](N3CCS(=O)(=O)CC3)C[C@@H]2C(=O)NO)cc1	7.64	5.15	6.52	9.00	–
C=CCN1CC(=O)N([C@H]2C[C@H](C(=O)NO)N(S(=O)(=O)c3ccc(OCCOC)cc3)C2)C1=O	7.34	4.96	5.54	8.70	8.70
CCCCOc1ccc(S(=O)(=O)N2C[C@@H](NC(=O)[C@H](C)O)C[C@@H]2C(=O)NO)cc1	8.00	5.38	5.92	9.05	–
CCCCOc1ccc(S(=O)(=O)N2C[C@@H](N)C[C@@H]2C(=O)NO)cc1	8.10	–	6.42	–	–
CNC(=O)N[C@H]1C[C@H](C(=O)NO)N(S(=O)(=O)c2ccc(OC)cc2)C1	6.52	–	5.51	7.57	–
CCCOc1ccc(S(=O)(=O)N2C[C@@H](N3CCCCC3)C[C@@H]2C(=O)NO)cc1	8.05	6.21	6.68	9.40	–
CCCCOc1ccc(S(=O)(=O)N2C[C@@H](NS(C)(=O)=O)C[C@@H]2C(=O)NO)cc1	–	5.41	5.89	9.15	9.10
COc1ccc(S(=O)(=O)N2C[C@@H](N3C(=O)CN(C)C3=O)C[C@@H]2C(=O)NO)cc1	8.10	5.74	6.70	9.30	–
O=C(NO)[C@H]1C[C@H](N2CCOCC2)CN1S(=O)(=O)c1ccc(Oc2ccccc2)cc1	8.15	6.15	7.72	> 9.40	–
O=C(NO)[C@H]1C[C@H](N2CCCC2)CN1S(=O)(=O)c1ccc(Oc2ccccc2)cc1	8.30	6.10	7.72	> 9.40	–
CCCCOc1ccc(S(=O)(=O)N2C[C@@H](NS(=O)(=O)c3cn(C)cn3)C[C@@H]2C(=O)NO)cc1	8.22	–	6.15	–	–
CCCN[C@H]1C[C@H](C(=O)NO)N(S(=O)(=O)c2ccc(OC)cc2)C1	7.06	5.66	–	8.30	–
